Assay results reported in ChEMBL document CHEMBL1150611, “Gaboroquinones A and B and 4'-O-demethylknipholone-4'-O-beta-D-glucopyranoside, phenylanthraquinones from the roots of Bulbine frutescens” (J Nat Prod, 2002).
Converted amounts (≈) assume the structure as drawn.

Columns and labels:
Plasmodium falciparum [1] = assay: Antiplasmodial activity against chloroquine and pyrimethamine-resistant Plasmodium falciparum K1 infected human erythrocytes after 48 hrs by [3H]hypoxanthine uptake; type: functional, organism-based
Procedure, shortened: (§1)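 Top test concentration was 5.0 µg mL-1.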

Plasmodium falciparum [2] = assay: Antiplasmodial activity against multi drug-sensitive Plasmodium falciparum NF54 infected human erythrocytes after 48 hrs by [3H]hypoxanthine uptake; type: functional, organism-based; procedure, shortened: as §1
Trypanosoma cruzi = assay: Trypanocidal activity against trypomastigotes of Trypanosoma cruzi Tulahuen C2C4 infected in rat L6 cells after 4 days; type: functional, organism-based; settings: L6, 96 h
[3] = system: Trypanosoma brucei rhodesiense; assay: Trypanocidal activity against Trypanosoma brucei rhodesiense STIB 900 after 72 hrs; type: functional, organism-based
L6 = assay: Cytotoxicity against rat L6 cells after 4 days; type: cell-based; settings: L6, 96 h
Procedure, shortened: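 Mammalian-cell cytotoxicity was tested up to a highest concentration of 90 µg mL-1.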

SMILES: COc1c(C(C)=O)c(O)cc(O)c1-c1c(CO)cc(O)c2c1C(=O)c1cccc(O)c1C2=O [GABOROQUINONE A]
- IC50 (Plasmodium falciparum [1]): 4.8 µg/mL (≈ 10.7 µM)
- IC50 (Plasmodium falciparum [2]): 4.2 µg/mL (≈ 9.33 µM)
- IC50 (Trypanosoma cruzi): 33.1 µg/mL (≈ 73.5 µM)
- IC50 [3]: 5.1 µg/mL (≈ 11.3 µM)
- MIC (L6): > 90 µg/mL

SMILES: CC(=O)c1c(O[C@@H]2O[C@H](CO)[C@@H](O)[C@H](O)[C@H]2O)cc(O)c(-c2c(C)cc(O)c3c2C(=O)c2cccc(O)c2C3=O)c1O [BULBINELONESIDE D]
- IC50 (Plasmodium falciparum [1]): 0.41 µg/mL (≈ 0.704 µM)
- IC50 (Plasmodium falciparum [2]): 0.43 µg/mL (≈ 0.738 µM)
- IC50 (Trypanosoma cruzi): 6.8 µg/mL (≈ 11.7 µM)
- IC50 [3]: 0.7 µg/mL (≈ 1.2 µM)
- MIC (L6): 90 µg/mL (≈ 155 µM)

SMILES: COc1cc(O)c(-c2c(C)cc(O)c3c2C(=O)c2cccc(O)c2C3=O)c(O)c1C(C)=O [KNIPHOLONE]
- IC50 (Plasmodium falciparum [1]): 0.67 µg/mL (≈ 1.54 µM)
- IC50 (Plasmodium falciparum [2]): 0.91 µg/mL (≈ 2.09 µM)
- IC50 (Trypanosoma cruzi): 7.6 µg/mL (≈ 17.5 µM)
- IC50 [3]: 9.3 µg/mL (≈ 21.4 µM)
- MIC (L6): 33 µg/mL (≈ 76 µM)

SMILES: COc1cc(O)c(-c2c(CO)cc(O)c3c2C(=O)c2cccc(O)c2C3=O)c(O)c1C(C)=O [GABOROQUINONE B]
- IC50 (Plasmodium falciparum [1]): > 5 µg/mL
- IC50 (Plasmodium falciparum [2]): > 5 µg/mL
- IC50 (Trypanosoma cruzi): > 90 µg/mL
- IC50 [3]: 45.5 µg/mL (≈ 101 µM)
- MIC (L6): > 90 µg/mL
